Common to all, as to format: functional
Assay [1] concerns Rhizoctonia solani. The assay is described as follows: Antifungal activity against Rhizoctonia solani assessed as inhibition of mycelia elongation rate at 50 ppm after 48 hrs relative to control. The procedure, abridged: (§1)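 This was a mycelial growth assay on potato glucose agar. Samples were dissolved in DMF at 500 mg/L (stock), and 1 part solution was mixed with 9 parts thawed medium at 50 °C before plating. Solidified plates were inoculated with a 4 mm mycelium disk, inverted and incubated at 28 °C for 48 h. Medium without sample served as blank. Mycelial elongation radius was measured, in triplicate.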

Assay [2] relates to Cercospora beticola. The assay is described as follows: Antifungal activity against Cercospora beticola assessed as inhibition of mycelia elongation rate at 50 ppm after 48 hrs relative to control. The procedure, abridged: as §1
Assay [3] is described as follows: Antifungal activity against Physalospora pyricola assessed as inhibition of mycelia elongation rate at 50 ppm after 48 hrs relative to control. The settings on record: Botryosphaeria berengeriana. The procedure, abridged:
as §1

Assay [4] is described as follows: Antifungal activity against Gibberella saubinettii assessed as inhibition of mycelia elongation rate at 50 ppm after 48 hrs relative to control. The conditions noted are these: Fusarium graminearum. In outline: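 Poisoned-agar mycelial growth test: sample dissolved in DMF at 500 mg/L, 1 mL mixed into 9 mL thawed potato glucose agar at 50 °C and poured into plates. A 4 mm mycelium disk was placed on each plate, inverted, incubated 28 °C for 48 h. Mycelial elongation radius (mm) measured against a sample-free medium blank; three replicates.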

Assay [5] deals with Fusarium oxysporum. Nature of the assay: Antifungal activity against Fusarium oxysporum assessed as inhibition of mycelia elongation rate at 50 ppm after 48 hrs relative to control. In outline: as §1
Assay [6] concerns Staphylococcus aureus. The assay is described as follows: Antibacterial activity against Staphylococcus aureus ATCC 6538 assessed as growth inhibition after 24 hrs by two-fold serial dilution method. The settings on record: ATCC 6538, 24 h. In outline: (§2)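 MICs were determined by two-fold serial dilution in nutrient broth, following CLSI. The inoculum came from 24 h bacterial cultures on nutrient agar at 37 ± 1 °C and was adjusted in sterile saline to 1×10⁴–10⁵ CFU/mL. Tubes were incubated at 37 ± 1 °C. MIC was read visually after 24 h, with kanamycin as the reference standard.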

In assay [7] the test system is Bacillus spizizenii. The assay is described as follows: Antibacterial activity against Bacillus subtilis ATCC 6633 assessed as growth inhibition after 24 hrs by two-fold serial dilution method. The conditions noted are these: ATCC 6633, 24 h. The procedure, abridged: as §2
Assay [8] relates to Pseudomonas fluorescens. Nature of the assay: Antibacterial activity against Pseudomonas fluorescens ATCC 13525 assessed as growth inhibition after 24 hrs by two-fold serial dilution method. The conditions noted are these: ATCC 13525, 24 h. The procedure, abridged:
as §2

Assay [9] relates to Escherichia coli. Nature of the assay: Antibacterial activity against Escherichia coli ATCC 35218 assessed as growth inhibition after 24 hrs by two-fold serial dilution method. The settings on record: ATCC 35218, 24 h. The procedure, abridged: as §2

The record followed here is ChEMBL document CHEMBL2384957, “Synthesis and antimicrobical evaluation of a novel class of 1,3,4-thiadiazole: derivatives bearing 1,2,4-triazolo[1,5-a]pyrimidine moiety” (2013).

Converted amounts (≈) assume the structure as drawn.

One may read the inhibition as the relative decrease from the control value, in per cent. With `CC(C)(C)C(=O)C(Oc1ccc(Cl)cc1)n1cncn1` (stereo not drawn) [TRIADIMEFON], the values for the inhibition at 50 ppm in assay [1], in [2] and in assay [5] were 40%, 35% and 37%, respectively. Moreover, the inhibition was 55% in [3] and 81% in assay [4].
In the same order, the values of `COC(=O)Nc1nc2ccccc2[nH]1` [CARBENDAZIM] are 62%, 66%, 48%, 74% and 75%.
The MIC is the least concentration at which growth counts as inhibited. As to `Cc1cc(C)n2nc(SCc3nnc(SCc4cccc(Cl)c4)s3)nc2n1`, the inhibition at 50 ppm in assay [1] came to 53%; in assay [2] it was 57%; in [5] it was 57%. Besides, the inhibition in assay [3] was determined as 66%; in assay [4] it was 15%. In addition, the MIC in [6] was greater than 100 µg/mL; in [7], 50 µg/mL (≈ 115 µM); in assay [8], 100 µg/mL (≈ 230 µM); in [9] it was 25 µg/mL (≈ 57.5 µM).
For `Cc1cc(C)n2nc(SCc3nnc(SCc4ccc(Br)cc4F)s3)nc2n1`, the inhibition at 50 ppm in assay [1] is 75%; in [2], 62%; in [5] it was 38%. In addition, the inhibition in [3] turned out to be 82%; in assay [4], 35%. The MIC was greater than 100 µg/mL in assay [6], 50 µg/mL (≈ 101 µM) in assay [7], 12.5 µg/mL (≈ 25.1 µM) in assay [8] and 6.25 µg/mL (≈ 12.6 µM) in assay [9].
Consider `Cc1ccc(CSc2nnc(CSc3nc4nc(C)cc(C)n4n3)s2)c([N+](=O)[O-])c1`, for which the inhibition at 50 ppm in assay [1] came out at 80%; in [2], 64%; in assay [5] it was 54%. Further, the inhibition is 78% in assay [3] and 66% in [4]. Further, the MIC was 25 µg/mL (≈ 54.4 µM) in assay [6], 25 µg/mL (≈ 54.4 µM) in assay [7], 1.56 µg/mL (≈ 3.39 µM) in assay [8] and 12.5 µg/mL (≈ 27.2 µM) in assay [9].
As for `Cc1cc(C)n2nc(SCc3nnc(SCc4cccc([N+](=O)[O-])c4)s3)nc2n1`, the inhibition at 50 ppm in [1] was 64%; in assay [2], 70%; in assay [5], 28%. The inhibition in assay [3] came out at 63%; in [4], 64%. Besides, the MIC in assay [6], in assay [7], in assay [8] and in assay [9] was 25 µg/mL (≈ 56.1 µM) throughout.
For `Cc1cc(C)n2nc(SCc3nnc(SCc4ccccc4Cl)s3)nc2n1`, the inhibition at 50 ppm came to 61% in assay [1], 43% in assay [2] and 40% in assay [5]. Further, the values for the inhibition in assay [3] and in assay [4] were 77% and 45%, respectively. The MIC in assay [6] was greater than 100 µg/mL; in [7], greater than 100 µg/mL; in [8], 100 µg/mL (≈ 230 µM); in assay [9], 12.5 µg/mL (≈ 28.7 µM).
For the compound `Cc1cc(C)n2nc(SCc3nnc(SCc4cccc(F)c4)s3)nc2n1`, the results for the inhibition at 50 ppm in [1], in assay [2] and in assay [5] were 60%, 41% and 45%, respectively. Also, the inhibition in assay [3] was found to be 71%; in assay [4], 17%. The MIC in assay [6] was greater than 100 µg/mL; in assay [7], greater than 100 µg/mL; in assay [8] it was 50 µg/mL (≈ 119 µM); in assay [9], 12.5 µg/mL (≈ 29.9 µM).
Turning to `OCC1=C[C@H](N[C@H]2C[C@H](CO)[C@@H](O[C@@H]3O[C@H](CO)[C@@H](O)[C@H](O)[C@H]3O)[C@H](O)[C@H]2O)[C@H](O)[C@@H](O)[C@@H]1O` [VALIDAMYCIN], the inhibition at 50 ppm in assay [1] worked out at 75%; in assay [2] it was 42%; in assay [5] it was 35%. In addition, the inhibition was found to be 47% in assay [3] and 37% in assay [4].
As to `NC[C@H]1O[C@H](O[C@H]2[C@H](O)[C@@H](O[C@H]3O[C@H](CO)[C@@H](O)[C@H](N)[C@H]3O)[C@H](N)C[C@@H]2N)[C@H](O)[C@@H](O)[C@@H]1O` [KANAMYCIN], the MIC in [6] worked out at 3.13 µg/mL (≈ 6.46 µM); in assay [7], 0.78 µg/mL (≈ 1.61 µM); in [8], 3.13 µg/mL (≈ 6.46 µM); in assay [9], 1.56 µg/mL (≈ 3.22 µM).
